Variants at the floor of the assay were thinned out.
B1: tRNA (parent)
chain: CUCUCGGUAGCCAAGUUGGUUUAAGGCGCAAGACUUUAAUUUAUCACUACGAAAUCUUGAGAUCGGGCGUUCGACUCGCCCCCGGGAGAUUUUUUCCUCGAGCAA

Variants of: B1
Assay: nonsense suppression (GFP-seq) (ratio to wild type); higher = more function; SUP4oc tRNA, yeast GFP reporter sort-seq
Procedure, shortened: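 Yeast carrying genome-integrated SUP4oc tRNA variants from a library with ~3% random mutations were grown in raffinose/galactose medium with 80 mg/L adenine. Each strain also carried a galactose-driven GFP ochre reporter and RFP. Cells were sorted into GFP/RFP bins, and each bin was Illumina-sequenced (phred ≥30). Nonsense suppression (GFPSEQ) is the bin median GFP/RFP, weighted by each variant's estimated cell share per bin, relative to wild-type SUP4oc; variants needed ≥100 reads and ≥30 cells.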

| Variant | nonsense suppression |
| --- | --- |
| A60U C68U | 1.1 |
| G66C G78A | 0.0452 |
| U63A C82U | 0.178 |
| A60U G67A | 0.0457 |
| U58G G85U G86U | ≤ 0.026 |
| A60G A74G | 0.0684 |
| A60G A74C | 0.0318 |
| A60G C81U | 0.0488 |
| A62U C75G | 0.201 |
| G61C U76C | 0.23 |
| G61C A89C | ≤ 0.026 |
| U57C A89G | ≤ 0.026 |
| U57A C82A | ≤ 0.026 |
| G61A A89C | 0.0288 |
| G61A A89G | 0.0396 |
| G61A U63A | 0.304 |
| G61A U63G | 0.227 |
| G61A U63C | 0.728 |
| U57C G66U C81A | ≤ 0.026 |
| G67A | 0.188 |
| U55C G66A | 0.0631 |
| G65C C81G | 1.06 |
| C64U U71G | ≤ 0.026 |
| G61A G65C G69A C80U | ≤ 0.026 |

| Variant | nonsense suppression |
| --- | --- |
| A60C C75U | 0.167 |
| G61U C80U | 0.677 |
| C56U A87G | ≤ 0.026 |
| G61C G67A | 0.0647 |
| U63C C82U | 0.449 |
| G61C C72G | 0.0291 |
| U57A G85A | 0.165 |
| U57A G85U | 0.0736 |
| U63G G67A | 0.0444 |
| U55C G61A | 0.194 |
| A60G U63A | 0.163 |
| U63G G85A | 0.787 |
| U55C U76A | 0.15 |
| U55C C77A | 0.0479 |
| U55C G88C | 0.0568 |
| G66A C72G | ≤ 0.026 |
| G61C G65A C68U | ≤ 0.026 |
| U57A G67U U76C | ≤ 0.026 |
| C56A G69A | ≤ 0.026 |
| A60C G84C | 0.0911 |
| U58A U70C A74G | ≤ 0.026 |
| U58G G85A | 0.0573 |
| G61C C75G | 1.21 |
| G61C C75A | 1.06 |

| Variant | nonsense suppression |
| --- | --- |
| G61C C77G | 0.0296 |
| G61C C77U | 0.0267 |
| U63A G86U | 0.0573 |
| A60G C82A | 0.0331 |
| A62C C64G | ≤ 0.026 |
| U63G G78U | 0.0445 |
| U63G G78A | 0.0891 |
| U55C U58G | ≤ 0.026 |
| A60G G84A | 0.269 |
| G66U C75A | 0.704 |
| A60C G73C | 0.0519 |
| A60C G73U | 0.049 |
| G66A G78A | 0.0402 |
| U58C G73A | 0.0472 |
| U63C | 1.05 |
| U63G | 1.14 |
| U63A | 1.05 |
| G61U C82U | 0.73 |
| U57G G78A | 0.0374 |
| G59A G84C | ≤ 0.026 |
| A60C A62U | 0.0785 |
| A60G G86U | 0.0427 |
| U58A A74G G88A | ≤ 0.026 |
| G59U U70C C72A | ≤ 0.026 |

| Variant | nonsense suppression |
| --- | --- |
| G61A U76C | 0.775 |
| G61A U76G | 0.0268 |
| G59C G85A | 0.114 |
| G65A C75A | 0.109 |
| A62C C64U G84C | ≤ 0.026 |
| U63C G73A | 0.11 |
| U57C A87G | 0.0399 |
| U63C C68U | 0.228 |
| U57A U58C C81G | ≤ 0.026 |
| A62G C83A | ≤ 0.026 |
| U58G G66U C75A | ≤ 0.026 |
| A60U U63G | 0.789 |
| G61U | 1.03 |
| G61C | 1.14 |
| G61A | 0.853 |
| G61A C80U | 0.232 |
| U57A G61A | 0.0464 |
| U55C G84U | 0.0453 |
| U58G G59A C80U G86U | ≤ 0.026 |
| G61C C81G | 0.248 |
| A60C G85C | 0.0595 |
| G61C A74U C83G | ≤ 0.026 |
| A60G C75A | 0.976 |
| G61C C64U C68G G84A | ≤ 0.026 |

| Variant | nonsense suppression |
| --- | --- |
| G61C G88A | 0.0268 |
| G61C G88U | 0.0792 |
| U63G G66U G84A | ≤ 0.026 |
| G61C C79U | 0.202 |
| U55G A74U | ≤ 0.026 |
| U57A G78C | ≤ 0.026 |
| G66C G85A | ≤ 0.026 |
| G66A C75A | 1.18 |
| G66A C75U | 0.368 |
| A60U U70C U76C | ≤ 0.026 |
| A60U G73A | 0.222 |
| A60C A74G | 0.0424 |
| G59U A89G | ≤ 0.026 |
| G61C A87C | 0.0361 |
| G61C A87G | 0.247 |
| G61C A87U | 0.3 |
| U63C G85A | 1.06 |
| U63G C82U | 0.0882 |
| C56G U58C G66C | ≤ 0.026 |
| A62U G67U G69U | ≤ 0.026 |
| G61U A62U | 0.0397 |
| G61C G84U | 0.199 |
| U58G G66C C80G | 0.0324 |
| U63C A74G | 0.0264 |

| Variant | nonsense suppression |
| --- | --- |
| C56A G65C | ≤ 0.026 |
| A60C A62C A87G | ≤ 0.026 |
| U58A G59A U63A G69C U70G | ≤ 0.026 |
| C56G A62G | ≤ 0.026 |
| G61A C68U | 0.609 |
| G61A C68G | 0.0366 |
| U55C U57C | 0.026 |
| A60U U76C | 1.05 |
| U57A C81G A89G | ≤ 0.026 |
| U63A G78A | 0.06 |
| U63G U76C | 0.0764 |
| U63G U76A | 0.433 |
| A62U | 0.193 |
| A60U C79U | 0.761 |
| A60G G73C | ≤ 0.026 |
| U57C G61A | 0.0312 |
| A60G C64G | ≤ 0.026 |
| G59C U63A G66A C68U C72A | ≤ 0.026 |
| G61A C79U | 0.209 |
| G61A C79G | ≤ 0.026 |
| A62U U63C | ≤ 0.026 |
| U57C C79U | ≤ 0.026 |
| A62G C80U C81G | ≤ 0.026 |
| C64G U70C G84U | ≤ 0.026 |

| Variant | nonsense suppression |
| --- | --- |
| G61A A62C | 0.0863 |
| G61A A62U | 0.311 |
| G61C C80U | 0.731 |
| U55C C79U | 0.183 |
| U55C C79G | 0.035 |
| G61C U63G | 0.12 |
| G61C U63C | 0.196 |
| U63A G67A | ≤ 0.026 |
| U57C A60U | 0.0266 |
| G61C G78U | 0.13 |
| U55C G86C | 0.164 |
| U55C G86A | 0.0315 |
| U58C A60C | 0.0568 |
| G59C C75G | ≤ 0.026 |
| C56G G61C G88U | ≤ 0.026 |
| G65C G88A | ≤ 0.026 |
| G61U C75G | 1.08 |
| U63G A89G | 0.0674 |
| U63C C81U | 0.142 |
| G66A G67A G86C | ≤ 0.026 |
| A60U G78C G85A | 1.16 |
| G65C G66C U76C | 0.793 |
| U57A A60C | 0.0859 |

— the RNAGym collection of RNA variant scans (doi:10.1101/gad.245936.114)
